PPC-1+TRAIL kill – compounds killing PPC-1 cancer cells with TRAIL present, primary screen, TRAIL potentiator project, ATPLite luminescence, uHTS. actives 0.41% (n = 220,000). AID 1443, 2008. PPC-1 cells + TRAIL, ATPLite viability luminescence. cell killing (% activity), % at 4 µM or 5 µM;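 active = cell killing above 50% in the first pass at 4 µM, then a duplicate retest at 5 µM averaging 50% or more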;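 also: plate controls were cells with TRAIL plus DMSO for no effect and medium-only wells lacking cells for full effect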
FLuc inhib CS – firefly luciferase enzyme inhibitors, primary screen, artefact control for luciferase-based inhibitor screens, biochemical, luminescence, ATPLite; actives 1.5% (n = 200,000); 10 min; Luciferin 4-monooxygenase (Photinus pyralis), P08659; inhibition, % at 10 µM; AID 1006, 2008;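 active = inhibition above about 50% when tested at 10 µM, limit read from the data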
Target sequence (P08659 whole entry, looked up): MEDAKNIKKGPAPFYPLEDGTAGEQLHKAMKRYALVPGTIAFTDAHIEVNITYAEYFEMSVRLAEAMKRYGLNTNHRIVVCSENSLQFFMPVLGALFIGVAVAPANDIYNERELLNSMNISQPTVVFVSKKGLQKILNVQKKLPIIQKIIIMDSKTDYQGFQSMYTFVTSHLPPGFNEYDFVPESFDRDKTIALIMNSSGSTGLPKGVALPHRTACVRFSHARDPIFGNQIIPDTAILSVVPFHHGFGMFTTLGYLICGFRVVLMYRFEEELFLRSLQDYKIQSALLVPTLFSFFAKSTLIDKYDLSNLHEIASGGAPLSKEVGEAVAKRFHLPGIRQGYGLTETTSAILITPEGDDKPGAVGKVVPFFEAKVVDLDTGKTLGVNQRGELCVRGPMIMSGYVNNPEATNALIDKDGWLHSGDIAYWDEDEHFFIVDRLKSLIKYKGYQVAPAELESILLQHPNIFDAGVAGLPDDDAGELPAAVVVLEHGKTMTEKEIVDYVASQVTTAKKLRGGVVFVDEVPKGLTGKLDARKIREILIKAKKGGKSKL
FLuc act counter – FLuc activators, initial screening, artefact control for FLuc-dependent activation tests, biochemical, ATPlite luminescence | Luciferin 4-monooxygenase (Photinus pyralis), P08659 | activation factor at 10 µM | ATPlite luciferase biochemical, 10 min; 0 = ATP-free wells, 1 = DMSO control | 200,000 tested, under 10 active;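 active = luciferase activation factor, scaled between plate controls, of at least 2 with compound at 10 µM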
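Assay system – cell-free luciferase reagent · Medium – PBS-based ATP solution · Dosing – test compounds dosed from 2 mM stocks in 100% DMSO · Timing – 10 min, room temperature · Technique – light output (luminescence) · Measure – luminescence gain marking luciferase activators · Controls – No-ATP low control, compound-free enzyme-plus-ATP high control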
TRAIL sens C8 – viability loss with TRAIL in NB7+C8 cells, primary screen, TRAIL sensitizer project, cell-based, ATPlite luminescence; inhibition (viability loss, TRAIL sensitization), % at 10 µM; actives 1% (n = 360,000);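 active = compounds causing at least 50% loss of cell viability in the single-dose screen, relative to plate controls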
* = called active by the depositor; · = not tested or not shown. Compounds with a hit are over-represented: about 1.6% of the library has one in this group of screens.

SMILES	PPC-1+TRAIL kill	FLuc inhib CS	FLuc act counter	TRAIL sens C8
CC(C)(C)c1ccc(-c2cn(-c3ccc(Br)cc3)c3[n+]2CCCS3)cc1	49	-5	1.1	55*
Cc1ccc2nc(-c3ccc(NC(=O)COCC(=O)O)cc3)sc2c1	32	·	·	23
Cc1ccsc1/C=N/Nc1nc2ccccc2[nH]1	1	74*	0.3	7
CCOC(=O)c1c(C)[nH]c(/C(C)=N/O)c1C	14	-1	1	39
Cc1ccc(S(=O)(=O)N2C[C@H]3N(C(=O)OC(C)C)N(C(=O)OC(C)C)C[C@H](OC(=O)Nc4cccs4)[C@@]3(O)C2)cc1	·	·	·	4
CSCCC(=O)N1CCCC(N(C)CCc2ccccc2)C1 (configuration not stated)	·	·	·	2
O=C1NN(c2ccccc2)C(=O)C1=Cc1ccccc1O	·	·	·	-7
CN(Cc1nccs1)C(=O)C1CCC(=O)N(CCc2ccc(Cl)cc2)C1 (configuration not stated)	·	·	·	5
CCCCCCCCC(c1nc2ccccc2[nH]1)N1CCN=C1c1cc2ccccc2[nH]1 (configuration not stated)	·	·	·	87*
Cc1ccc(C(=O)Nc2nc(=O)n(C(=O)c3ccccc3Cl)s2)cc1	12	18	0.8	-5
CCOC(=O)c1ccc(S(=O)(=O)NNC(=O)Cc2csc(C)n2)cc1	·	·	·	7
COc1cccc(C(=O)NC2=NCCS2)c1	22	52*	0.5	24
COc1ccc(C(=O)Nc2ccc3c(c2)OCCO3)c(OC)c1	·	·	·	46
Cc1c(Cl)cccc1Nc1nc(N)nc(CSc2ncccn2)n1	-10	-4	1	91*
C/C(=N\NC(=O)c1ccc2ccccc2c1)c1cccs1	·	·	·	55*
C/C(=N\NC(=O)c1csc(C)c1C)c1ccco1	41	79*	0.2	55*
CN(C)S(=O)(=O)c1ccc(-c2csc(N/N=C/c3ccco3)n2)cc1	12	·	·	72*
Clc1ccccc1Nc1nc(-c2cccnc2)cs1	·	84*	0.2	45
N/C(=N\OC(=O)c1ccc(F)cc1)c1ccc(Br)cc1	21	36	0.6	48
Oc1ccccc1-c1n[nH]c(-c2ccccc2O)n1	·	·	·	60*
CC[n+]1c(/C=C/N(C)c2ccccc2)n(-c2ccccc2)c2ccc(-c3nc4ccccc4s3)cc21	·	·	·	91*
COc1ccc(N(C(=O)CCl)C(C(=O)NC2CCCCC2)c2cccnc2)cc1 (configuration not stated)	22	-10	1.1	94*
Cc1cc(C=C2C(=O)c3ccccc3C2=O)c(C)n1-c1ccc(C(=O)O)cc1	8	-7	1.1	6
Cc1cccc(C(=O)Nc2ccc(O)cc2C(=O)O)c1	2	24	0.8	2
Cc1ccccc1Nc1nc(N)nc(CCl)n1	14	·	·	91*
SMILES	PPC-1+TRAIL kill	FLuc inhib CS	FLuc act counter	TRAIL sens C8
Cc1cc(C)nc(SCc2cc(=O)c(OC(=O)c3ccc(Br)o3)co2)n1	-2	60*	0.4	25
Nc1ccc2cc3[nH]c4cc(N)ccc4c3nc2c1	·	·	·	63*
O=C(OCCc1cc2ccccc2c(=O)o1)c1ccco1	·	·	·	-22
O=C(Nc1ccc(F)c(Cl)c1)[C@@H]1O[C@H](CO)[C@H](O)[C@H](O)[C@H]1O	·	·	·	-6
COC(=O)c1ccc(C(=O)Nc2ccc3nc(-c4ccncc4)[nH]c3c2)cc1	·	·	·	-1
Cc1cc(C(=O)Cn2ncc(Cl)c(Cl)c2=O)c(C)n1CC(F)(F)F	14	3	1	-3
NC(=O)C(C1=CCCCC1)c1ccccc1 (configuration not stated)	·	·	·	-17
O=C(N/N=C/c1ccco1)c1cccc(N2CCCC2=O)c1	-7	52*	0.5	6
COc1cccc(CNc2nc3cc(-c4ccccc4)sc3c(=O)n2C)c1	·	·	·	8
Cn1sc(NC(=O)c2ccc(Cl)cc2)nc1=O	25	78*	0.2	50*
Cc1csc(NC(=O)/C=C/c2ccc3c(c2)OCO3)n1	57*	77*	0.2	71*
CC1(Cc2ccc(Cl)cc2)C(=O)Nc2ccc(S(=O)(=O)NC3CCCCC3)cc21 (configuration not stated)	·	·	·	7
CCCn1c(N)c(C(=O)CN(C)CC(=O)Nc2cc(C)ccc2C)c(=O)[nH]c1=O	·	·	·	35
CCN(CC)c1ccc(N=Nc2ncn[nH]2)cc1	47	82*	0.2	48
CCc1c(C)c(C#N)c2nc3ccccc3n2c1-n1nc(C)cc1C	15	-4	1	-4
O=C(Nc1ccccc1)c1nc[nH]c1C(=O)Nc1ccccc1F	·	·	·	50*
c1ccc(CNc2nc(NCC3CC3)nc3cc(-c4ccccc4)sc23)cc1	·	·	·	55*
Cn1c(/C=N/Nc2nc3ccccc3[nH]2)nc2ccccc21	48	83*	0.2	38
O=c1oc(C2(O)CCCCC2)cc2ccc(-c3ccc4[nH]ccc4c3)cc12	·	·	·	21
CCN(C(=O)COC(=O)COc1ccc(Cl)c(C)c1)C1CCS(=O)(=O)C1 (configuration not stated)	·	·	·	-23
Clc1ccc(-n2cnnn2)cc1	9	-4	1	-12
Cc1ccc2nc(N3C(=O)CNC3=S)sc2c1	34	·	·	32
COC(=O)c1ccccc1NS(=O)(=O)c1ccc(Cl)nc1	9	-6	1.1	-2
N#Cc1nc(Nc2cc(F)cc(F)c2)c2ncn(CC(F)F)c2n1	·	·	·	28
Fc1ccc2nc(Nc3nc4cc5c(cc4s3)OCCO5)sc2c1	21	52*	0.5	26
Cc1oc(-c2nc3ccccc3n2C)cc1C(=O)c1ccccc1	19	90*	0.1	80*
CC(C)=CC(=O)Nc1ccc2c(c1)OCO2	24	51*	0.5	32
CCc1ccc2oc(-c3cc(N)ccc3Cl)nc2c1	43	56*	0.4	47*
Cc1ccc(/C=N/NC(=O)c2nn(C)cc2Cl)cc1	43	86*	0.1	68*
